Screens: PubChem, Broad Institute
Shown are actives, neighbours in structure and some others; about 2.9% of the full set was active somewhere.
PGC1a acetyl inh: inhibitors of PGC1a acetylation signal, primary screen, cell-based, U2OS, AlphaScreen, inhibitor mode | AlphaScreen anti-acetyl-lysine; with virally co-expressed GCN5 acetyltransferase | hit rate 0.17% among 350,000 | inhibition, % at 15.6 µM | AID 651687, 2012;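 active means every replicate shows inhibition of at least 40%; inconclusive means mean inhibition at least 40% but some replicate below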
C2C12 statin: suppressors of statin myotoxicity in C2C12 myotubes, primary screen, cell-based, single point, plate reader; C2C12 myotubes + simvastatin, ATP luminescence, 48 h; scaled: DMSO 0, geranylgeraniol control 100; rescue of ATP level, % at 7.49 µM; hit rate 0.78% among 330,000;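 active means mean ATP rescue above about 67%, or every replicate alone reaching that limit, limit read from the data, passing the limit was not always enough; inconclusive means no clear call, values can overlap the other calls; inactive means mean under the limit and some replicate under it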;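 further: myotubes were challenged with 10 µM simvastatin during compound exposure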
SIRT5 block: SIRT5 desuccinylase inhibitors, primary screen, biochemical, fluorescence imaging, single point, set 5; Purified SirT5, succinyl-peptide AMC, trypsin-coupled fluorescence; NAD-dependent protein deacylase sirtuin-5, mitochondrial (Homo sapiens), Q9NXA8; hit rate 1.1% among 330,000; AID 652115, 2013; inhibition, % at 15 µM; in the data active means inhibition above about 15%; inconclusive means no clear call, values can overlap the other calls
Target sequence (Q9NXA8 whole entry, looked up): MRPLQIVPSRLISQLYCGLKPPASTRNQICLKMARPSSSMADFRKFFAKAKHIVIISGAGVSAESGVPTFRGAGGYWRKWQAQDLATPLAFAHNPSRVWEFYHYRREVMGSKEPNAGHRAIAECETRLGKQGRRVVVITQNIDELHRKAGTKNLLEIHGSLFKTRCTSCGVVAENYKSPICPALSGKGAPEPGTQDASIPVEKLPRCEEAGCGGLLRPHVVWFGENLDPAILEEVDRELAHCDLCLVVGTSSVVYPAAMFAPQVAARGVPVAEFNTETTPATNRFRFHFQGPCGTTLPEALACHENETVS
S100A4 MyoIIA: inhibitors of S100A4-myosin IIA peptide binding, primary screen, biochemical, fluorescence polarization, TAMRA-MyoIIA peptide; Protein S100-A4 (Homo sapiens), P26447; inhibition, % at 10.7 µM; hit rate 0.14% among 360,000; AID 652163, 2013;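 active means mean inhibition of at least 70% across replicates, with every replicate also reaching that level; inconclusive means mean inhibition reaches 70% but some replicates fall short; inactive means mean inhibition below 70%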
Target sequence (P26447 whole entry, looked up): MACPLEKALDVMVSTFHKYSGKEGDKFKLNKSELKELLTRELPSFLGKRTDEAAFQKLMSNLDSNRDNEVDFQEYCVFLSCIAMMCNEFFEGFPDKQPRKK
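Test system: S100A4 monomer protein. Medium: HEPES buffer with Ca2+, pH 7.2. Reagent: fluorescent myosin IIA peptide, 5 nM. Compound dosing: single-point compound testing. Timing: 5 min between mix addition and reading. Benchmarks: DMSO neutral and TFP positive wells.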
DENV2 CPE: inhibitors of DENV2 cytopathic effect, primary screen, cell-based, plate reader, single concentration | DENV2-infected cells, cytopathic effect rescue | CPE inhibition, % at 9.99 µM | AID 651640, 2012 | hit rate 1.7% among 350,000; in the data active means CPE inhibition above about 20%, passing the limit was not always enough; inconclusive means no clear call, values can overlap the other calls; tested in BHK-21 cells
A number is an active result; - = inactive; ? = inconclusive; . = not tested or not shown; ! = a repeat was not active.

SMILES | PGC1a acetyl inh | C2C12 statin | SIRT5 block | S100A4 MyoIIA | DENV2 CPE
COc1ccc(S(=O)(=O)Nc2ccc3c(c2)C(=O)N([C@@H](C)CO)C[C@@H](C)[C@@H](CN(C)C(=O)Nc2ccc(C(F)(F)F)cc2)OCCCC[C@H](C)O3)cc1 | - | . | - | - | -
COc1ccc(NC(=O)N[C@H]2CC[C@@H](CCNS(=O)(=O)c3cccc(Cl)c3)O[C@@H]2CO)cc1 | - | - | - | - | -
CO[C@@H]1CN(C)C(=O)c2ccc(NC(C)=O)cc2OC[C@H](C)N(Cc2cc(F)ccc2F)C[C@@H]1C | - | - | - | 105.3 | -
COc1ccc(NC(=O)N(C)C[C@@H]2Oc3ccc(NS(=O)(=O)c4cn(C)cn4)cc3CC(=O)N([C@H](C)CO)C[C@@H]2C)cc1 | - | - | - | - | 77.1
O=C(C[C@@H]1C=C[C@H](NC(=O)CN2CCOCC2)[C@H](CO)O1)NC1CCC1 | - | - | - | - | -
CC(=O)N1CC(=O)N2[C@H](CO)[C@@H](c3ccc(-c4cccc(C(=O)N(C)C)c4)cc3)[C@@H]2C1 | - | . | - | . | -
C[C@]12c3[nH]c4cc(-c5ccco5)ccc4c3CCN1C(=O)[C@@H](CC(=O)NCCc1ccccn1)C[C@@H]2C(=O)N1CCOCC1 | - | - | - | - | 50
Cn1c(=O)c(=O)n(C)c2cc(N3CCOCC3)c(NS(=O)(=O)c3ccc(F)c(Cl)c3)cc21 | . | . | - | - | -
Oc1ccc(-c2cnns2)c(O)c1 | . | . | 31 | - | -
O=C(C[C@H]1CC[C@H]2[C@@H](COC[C@@H](O)CN2Cc2cccc(Cl)c2)O1)N1CCCCC1 | - | - | 19 | - | -
C[C@@H]1CN([C@H](C)CO)C(=O)c2cc(C#CC(C)(C)O)cnc2O[C@H]1CN(C)C(=O)CN(C)C | - | - | - | - | -
Cc1ccc(-c2cnc3c(c2)C(=O)N([C@H](C)CO)C[C@@H](C)[C@H](CN(C)C(=O)c2cccnc2)O3)cc1 | - | - | - | - | -
C[C@H]1CCCCO[C@@H](CN(C)C(=O)C2CCCCC2)[C@@H](C)CN([C@@H](C)CO)C(=O)c2cc(NC(=O)Nc3ccc(F)cc3)ccc2O1 | - | . | - | - | -
CN1CCc2c(sc(NC(=O)C3COc4ccccc4O3)c2C(N)=O)C1 (stereo unspecified) | - | - | - | 106 | -
O=C(C[C@@H]1CC[C@H](NC(=O)Cc2cccnc2)[C@@H](CO)O1)Nc1ccc(-c2ccccc2)cc1 | - | - | - | - | ?
Cc1noc(C)c1S(=O)(=O)N(C)C[C@@H]1Oc2ccc(NS(=O)(=O)c3ccc(F)cc3)cc2CC(=O)N([C@@H](C)CO)C[C@H]1C | - | - | - | - | ?
COc1ccccc1Nc1nc(NCCCCO)nc(N2CCCC2)n1 | . | - | . | - | 86.1
COc1ccc(S(=O)(=O)Nc2ccc3c(c2)C(=O)N([C@H](C)CO)C[C@H](C)[C@@H](CN(C)Cc2ccc4c(c2)OCO4)OCCCC[C@H](C)O3)cc1 | - | - | - | - | 30
CN(C)C(=O)C[C@H]1CC[C@@H]2[C@H](COC[C@H](O)CN2S(=O)(=O)c2ccccc2Cl)O1 | - | - | - | - | -
CCCC#Cc1ccc([C@@H]2[C@H]3CN(C(=O)c4ccncc4)CC(=O)N3[C@H]2CO)cc1 | - | . | - | - | -
O=C(C[C@@H]1CC[C@@H]2[C@H](COC[C@@H](O)CN2S(=O)(=O)c2cccc(Cl)c2)O1)N1CCCCC1 | - | - | - | - | -
C[C@H](CO)N1C[C@H](C)[C@H](CN(C)S(C)(=O)=O)Oc2ccc(NC(=O)c3ccncc3)cc2C1=O | - | - | - | - | -
COC(=O)C1=C(C(=O)OC)[C@@H]2Nc3ccccc3[C@@]23C[C@@H](C(=O)OC)N(C(=O)CC(C)C)C3=N1 | - | - | 21 | - | -
CCOc1ccc(/C=C/C(=O)N(CC)CC(=O)Nc2c(F)cccc2F)cc1OC | - | - | . | - | -
O=C(NC[C@@H]1N[C@@H](CO)[C@H]1c1ccc(C2=CCCCC2)cc1)c1ccc(F)cc1 | - | - | - | - | 51.5
SMILES | PGC1a acetyl inh | C2C12 statin | SIRT5 block | S100A4 MyoIIA | DENV2 CPE
C[C@@H]1CN([C@@H](C)CO)C(=O)c2cc(C#CC3CCCCC3)cnc2O[C@H]1CN(C)S(=O)(=O)c1cccc(F)c1 | - | - | 22 | - | -
CCNC(=O)CN1C(=O)NC2(CCCCCC2)C1=O | - | - | . | . | .
COc1ccc(/C=N/NC(=O)c2ccc(CN3C(=O)c4cccc5cccc3c45)cc2)cc1O | . | . | - | - | -
N#C[C@@H]1[C@@H](c2ccc(-c3cccc(F)c3)cc2)[C@H](CO)N1c1nc(-c2ccccc2)cs1 | - | . | - | - | 90.5
CO[C@@H]1CN(C)C(=O)c2ccc(NC(=O)NC(C)C)cc2OC[C@@H](C)N(Cc2ccccc2)C[C@@H]1C | - | - | 18 | - | -
Cc1noc(C)c1S(=O)(=O)Nc1ccc2c(c1)C(=O)N([C@H](C)CO)C[C@@H](C)[C@@H](CN(C)S(=O)(=O)c1cccs1)O2 | - | - | - | - | -
O=C(CN1CCOCC1)NCC[C@@H]1CC[C@H](NC(=O)Cc2ccccn2)[C@@H](CO)O1 | - | - | - | - | 23
O=C(Cc1ccccc1)N1CC2(C1)[C@@H](c1ccccc1)[C@H](CO)N2S(=O)(=O)Cc1ccccc1 | - | . | . | - | 42.8
C/C=C/c1ccc([C@H]2[C@H](CO)N(C(=O)c3cnccn3)C23CN(C(=O)C2CC2)C3)cc1 | - | . | - | - | 33
C[C@H](CO)N1C[C@H](C)[C@@H](CN(C)Cc2ccc(O)cc2)OCc2cnnn2CCCC1=O | - | - | - | - | 42!
CC1CSc2nc3sc4c(c3c(=O)n21)CCCC4 (stereo unspecified) | - | 140.9 | . | . | .
COc1cc2c(cc1OC)C(c1ccccc1)NCC2 (stereo unspecified) | - | - | - | - | -
C[C@@H]1CN([C@@H](C)CO)C(=O)c2cc(C#CC3CCCCC3)cnc2O[C@@H]1CN(C)S(=O)(=O)c1ccccc1 | - | - | 16 | - | -
C[C@H](CO)N1C[C@H](C)[C@H](CN(C)Cc2ccc(C(=O)O)cc2)Oc2ccc(N(C)C)cc2C1=O | - | - | . | . | .
C[C@@H]1CN([C@H](C)CO)C(=O)c2cc(NC(=O)Nc3ccc(F)cc3)ccc2O[C@H]1CN(C)Cc1ccncc1 | - | - | - | - | 37
O=C(Nc1c(C(=O)N2CCOCC2)cnn1-c1ccccc1)c1ccc([N+](=O)[O-])cc1 | - | - | - | - | -
CC(=O)c1cccc(CN2CCN(CC=C(C)C)C(CCO)C2)c1 (stereo unspecified) | - | - | 16.7 | - | -
COc1cccc(S(=O)(=O)Nc2ccc3c(c2)OC[C@@H](C)N(Cc2cc(F)ccc2F)C[C@@H](C)[C@H](OC)CN(C)C3=O)c1 | - | - | 20.0 | - | -
COc1ccc(CN2CCC[C@]3(N[C@H](c4ccc(C)cc4)[C@@H]4C(=O)N(Cc5ccccc5)C(=O)[C@@H]43)C2=O)cc1 | - | - | - | - | 25
